PAD4 FP inh – blocks human protein arginine deiminase 4. Q9UM07. AID 485272. recombinant PAD4, RCA probe fluorescence polarization. inhibition, % at 6.36 µM. actives 0.41% (n = 330,000);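 active means percent inhibition above a cutoff equal to the mean of all tested compounds plus 3 SD, cut at about 15% in these data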
PRMT1 inh – inhibitors of human PRMT1 | recombinant PRMT1, activity-based probe fluorescence polarization | inhibition, % at 2.79 µM | actives 1.3% (n = 370,000) | Q99873;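 active means inhibition above about 21% made by adding two undisclosed values, limit read from the data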
eLon inh – inhibitors of E. coli Lon protease. P0A9M0. purified E. coli Lon protease, fluorescence polarization. inhibition, % at 7.94 µM. actives 0.42% (n = 360,000). AID 602123; in the data active means inhibition above about 13%, passing the limit was not always enough
Target sequence (P0A9M0 whole entry, looked up): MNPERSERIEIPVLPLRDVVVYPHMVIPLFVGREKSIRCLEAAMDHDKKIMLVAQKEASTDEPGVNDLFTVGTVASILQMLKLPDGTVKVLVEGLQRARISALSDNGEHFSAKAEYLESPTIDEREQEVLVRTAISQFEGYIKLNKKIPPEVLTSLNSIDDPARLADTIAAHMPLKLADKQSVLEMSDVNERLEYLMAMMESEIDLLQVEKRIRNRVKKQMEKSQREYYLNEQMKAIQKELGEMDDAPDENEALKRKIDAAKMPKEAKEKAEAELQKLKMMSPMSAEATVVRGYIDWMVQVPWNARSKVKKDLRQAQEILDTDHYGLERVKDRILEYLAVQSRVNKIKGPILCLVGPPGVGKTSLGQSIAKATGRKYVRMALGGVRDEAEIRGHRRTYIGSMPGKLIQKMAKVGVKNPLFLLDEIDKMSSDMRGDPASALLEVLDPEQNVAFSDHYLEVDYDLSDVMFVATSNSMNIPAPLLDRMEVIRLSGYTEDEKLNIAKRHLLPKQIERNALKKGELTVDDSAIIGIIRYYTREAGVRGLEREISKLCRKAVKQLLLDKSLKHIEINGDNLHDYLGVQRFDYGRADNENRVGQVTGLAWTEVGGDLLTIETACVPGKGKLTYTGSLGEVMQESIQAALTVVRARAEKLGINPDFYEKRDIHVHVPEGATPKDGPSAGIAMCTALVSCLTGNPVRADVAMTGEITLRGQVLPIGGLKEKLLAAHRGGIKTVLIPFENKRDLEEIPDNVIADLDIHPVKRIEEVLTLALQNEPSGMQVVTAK
TDP2 inh – TDP2 (human) inhibition, absorbance primary screen; inhibition, % at 12.8 µM; actives 0.34% (n = 370,000); O95551; recombinant TDP2, T5PNP hydrolysis, p-nitrophenol absorbance 415 nm; AID 720702;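 active means inhibition above the mean of all tested compounds plus 3 SD, set per campaign, cut at about 25% in these data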
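Material: recombinant human TDP2; quantity: TDP2 enzyme at 120 nM final; medium: Tris-HCl pH 7.5 with MgCl2; compound: single concentration, 12.8 µM nominal, with 1% DMSO; incubation: 2 h enzyme incubation at 37 °C; signal: epi absorbance; measure: percent inhibition; benchmarks: high control without enzyme, low control DMSO plus TDP2; repeats: singlicate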
GSTO1 inh – counter-screen for RBBP9 inhibitors: inhibitors of human GSTO1 | P78417 | recombinant GSTO1, activity-based probe fluorescence polarization | inhibition, % at 5.96 µM | actives 1.1% (n = 300,000) | AID 1974;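 active means inhibition above the campaign mean inhibition plus 3 SD, cut at about 35% in these data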
PRMT1 confirm – confirmation of human PRMT1 inhibitors | shares compounds with PRMT1 inh | recombinant His-PRMT1, activity-based probe fluorescence polarization | inhibition, % at 2.79 µM | actives 42% (n = 3,300) | AID 687036;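 active means mean inhibition across replicates above the hit cutoff derived for the earlier primary screen, cut at about 22% in these data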
Hits are given with their value; i = inactive; nt = no result given; + = active, no number. In the library only some 2.5% were active in any assay of this set; here they are far more common.

SMILES | PAD4 FP inh | PRMT1 inh | eLon inh | TDP2 inh | GSTO1 inh | PRMT1 confirm
O=C(CCNC(=O)c1ccco1)NCCc1ccc(Cl)cc1 | nt | 47 | i | i | nt | i
CCOC(=O)c1ccc(N/C=C/C(=O)C(C)(C)C)cc1 | i | i | i | i | i | nt
CCCC[C@@H]1C(=O)N2N=Cc3cc4ccccc4cc3[C@H]2N2N=Cc3cc4ccccc4cc3[C@@H]12 | nt | i | nt | i | nt | nt
Cc1cc(C(=O)CSc2nnc(-c3cccnc3)n2-c2ccccc2F)c(C)n1CC1CCCO1 (centres undefined) | i | 26.7 | i | i | i | i
COc1cccc(NC(=O)Nc2nnc([C@H]3C[C@H](O)[C@@H](CO)O3)s2)c1 | nt | i | i | i | nt | nt
Cc1cccc(N2C(=O)CC(Sc3nnc(C)s3)C2=O)c1 (centres undefined) | i | 61 | i | i | i | 44
COC(=O)[C@]12C[C@H](CC(=O)N3CCCCC3)C(=O)N(Cc3cccc4ccccc34)C1=C[C@H](C1CCCC1)O[C@@H]2C | nt | i | nt | i | nt | nt
CCC(C)CNC(=O)CN1C(=O)C2CCCCN2C(=O)c2ccccc21 (centres undefined) | nt | i | nt | i | nt | nt
Cc1c(NC(=O)CC(O)(C(F)(F)F)C(F)(F)F)c(=O)n(-c2ccccc2)n1C | i | i | i | i | i | nt
Cc1c(Cl)cccc1NC(=O)CSCc1cc(=O)[nH][nH]1 | i | 27.7 | i | i | i | i
NS(=O)(=O)c1ccc(NC(=S)NC(=O)/C=C/c2ccco2)cc1 | i | 56 | i | i | i | i
CC(/C=N/n1c(COc2ccccc2)n[nH]c1=S)=C\c1ccccc1 | i | 27 | i | i | i | i
CCN1CCSc2ccc(C(=O)NCc3ccc(OC(C)C)cc3)cc21 | i | i | i | i | i | nt
Cc1ccc(-c2nc3cnccn3c2Nc2c(C)cccc2C)o1 | i | 79 | i | i | i | i
CCc1nc2ccc(C(=O)NCc3ccc4c(c3)OCO4)cn2c1N(CC)Cc1cccc(Br)c1 | nt | i | i | i | nt | nt
Cn1ccc(-c2ccccc2)n1 | i | i | i | i | i | nt
C[C@H](CO)N1C[C@H](C)[C@@H](CN(C)Cc2cccc(C(=O)O)c2)OCc2cnnn2CCCC1=O | nt | i | i | i | nt | nt
Cc1cccc(NC(=O)C2CC(=O)n3cnnc3S2)c1 (centres undefined) | i | 84 | i | i | i | 60
COc1ccccc1OCc1nc(C#N)c(NCCCn2ccnc2)o1 | i | i | i | i | i | nt
CCc1nnc2n1N=C(c1ccc(Br)cc1)CS2 | i | i | i | i | i | nt
O=C(O)c1cc(-c2ccc(/C=C3/SC(=S)N(Cc4ccccc4)C3=O)o2)ccc1Cl | nt | i | i | i | nt | nt
Cc1cc(C)nc(SCC(=O)c2ccc([N+](=O)[O-])cc2)n1 | i | 37.0 | i | i | i | i
CCc1ccccc1NC(=O)C1CCCN(c2ncnc3onc(-c4ccc(F)cc4)c23)C1 (centres undefined) | i | i | i | i | i | nt
O=C1Nc2ccccc2C(=O)C1(Cl)Cc1ccccc1 (centres undefined) | i | 93.0 | i | i | i | 87.3
CCOC(=O)N1C(=O)C[C@](Sc2ccc(OC)cc2)(C(=O)N2CCCC2)[C@H]1c1ccc(OC)cc1 | nt | 56 | nt | i | nt | 40
SMILES | PAD4 FP inh | PRMT1 inh | eLon inh | TDP2 inh | GSTO1 inh | PRMT1 confirm
COc1cccc(/C=C2/Oc3ccccc3N(CC(=O)NCC3CCCO3)C2=O)c1 (centres undefined) | i | nt | i | nt | i | nt
O=C(O)CCCCN1C(=O)C=CC1=O | nt | 77 | nt | i | nt | 95
Cc1cccc(/C=N/n2c(COc3ccccc3)n[nH]c2=S)c1 | nt | 28 | i | i | nt | i
CCOC(=O)CCSCC(=O)Nc1nnc(C)s1 | i | i | i | i | i | nt
Cc1ccc(S(=O)(=O)SCCCSS(=O)(=O)c2ccc(C)cc2)cc1 | nt | 96 | i | i | nt | 91
COc1ccc(C)cc1N | nt | i | nt | i | nt | nt
COc1ccccc1NC(=O)CSc1sc2c(O)cc(=O)[nH]c2c1C#N | i | 27 | i | i | i | i
CC(C)C[C@H]1COc2cc(Br)ccc2S(=O)(=O)N1Cc1cn(Cc2ccc(F)cc2)nn1 | nt | i | nt | i | nt | nt
COc1cc2oc(=O)cc(CN3CCCCC3)c2cc1Cl | nt | i | i | i | nt | nt
COc1ccccc1Cc1c(-c2ccco2)nc2ccc(Br)cn12 | nt | 31 | i | i | nt | 26
CC(C)NC(=O)C1(C)CCCN1C(=O)c1cc(C#N)cs1 (centres undefined) | nt | i | i | i | nt | nt
O=c1c2cc(N3CCOCC3)ccc2[nH]c(=S)n1Cc1ccco1 | i | 32 | i | i | i | 65
O=C(/C=C/c1ccc(-c2ccccc2[N+](=O)[O-])o1)c1ccc(F)cc1 | i | 33.0 | i | i | i | i
CC1=CC(=O)C(C2CCCCC2)=C/C1=N\OS(=O)(=O)c1ccccc1 | nt | 50.6 | nt | i | nt | i
C/C(=N/Nc1ccnc2cc(Cl)ccc12)c1ccc(O)cc1 | i | 37 | i | i | i | i
CCOc1ccc(N2C(=O)CC(Sc3n[nH]c(-c4ccccc4)n3)C2=O)cc1 (centres undefined) | i | 32.2 | i | i | i | 51.6
CC1=C(O)C(=O)C(C2=C(O)C(=O)C(C)=C(O)C2=O)=C(O)C1=O | nt | 29 | i | i | nt | 34
CCOC(=O)C1=C(CSc2nc(-c3ccccc3)ccc2C#N)OC(N)=C(C#N)C1c1ccc(OC)cc1 (centres undefined) | i | 48 | i | i | i | i
O=C(NCCc1c[nH]c2ccccc12)OCc1cn(Cc2ccc(F)cc2F)nn1 | nt | i | nt | i | nt | nt
c1ccc(-c2nn3c(C4CCCCC4)nnc3s2)nc1 | i | i | i | i | i | nt
O=[N+]([O-])c1cnc(Sc2ccncn2)c([N+](=O)[O-])c1 | nt | 71 | i | i | nt | 90
O=C1CC(N2CCCCCC2)C(=O)N1c1ccc2c(c1)OCO2 (centres undefined) | i | 68.7 | i | i | i | 35.5
Cc1cccc(-n2nc3c(c2NC(=O)CCCl)CSC3)c1 | i | i | i | i | i | nt
CCOc1ccc(C(=O)OC2CCCN(C)C2)cc1 (centres undefined) | i | i | i | i | i | nt
Cc1cc(C)c2c(=O)n(CC(=O)Nc3cccc(Cl)c3C)sc2n1 | i | 97 | i | i | i | 92
C=CCSC1=C(C#N)C(c2ccc(OCC)cc2)CC(=O)N1 (centres undefined) | i | 29 | i | i | i | i
Cc1nnc(NC(=O)CCSCCC(=O)Nc2nnc(C)s2)s1 | i | 28.5 | i | i | i | 29.8
Fc1cccc(Cc2c(-c3ccco3)nc3ccc(Cl)cn23)c1 | nt | nt | i | nt | nt | nt
